Assay outcomes from PubChem.
HTRA1 inh = blocks human HTRA1 serine peptidase. Q92743. recombinant HTRA1, FP-rhodamine activity-based probe, fluorescence polarization. inhibition, % at 5.96 µM. 340,000 tested, 0.5% active; in the data active means inhibition above about 36%
mABHD4 FP = ABHD4 (mouse) inhibition, primary FP screen; Q8VD66; purified mABHD4, FP-Rh probe fluorescence polarization; inhibition, % at 8.92 µM; 370,000 tested, 0.54% active; AID 720543;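 active means inhibition exceeding the mean over every tested compound plus 3 SD, cut at about 30% in these data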
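Assay system: wild-type mouse ABHD4 protein; compound: single nominal dose of 8.92 µM, 0.89% DMSO final; schedule: 45 min + 60 min at 25 °C; measured by: FP readout, ex 525 nm / em 598 nm; evaluation: % inhibition of FP-Rh probe binding versus controls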
PRMT1 inh = PRMT1 (human) inhibition, primary screen. Q99873. recombinant PRMT1, activity-based probe fluorescence polarization. inhibition, % at 2.79 µM. 370,000 tested, 1.3% active. AID 652257;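 active means inhibition above about 21% made by adding two undisclosed values, limit read from the data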
Target sequence (Q99873 whole entry, looked up): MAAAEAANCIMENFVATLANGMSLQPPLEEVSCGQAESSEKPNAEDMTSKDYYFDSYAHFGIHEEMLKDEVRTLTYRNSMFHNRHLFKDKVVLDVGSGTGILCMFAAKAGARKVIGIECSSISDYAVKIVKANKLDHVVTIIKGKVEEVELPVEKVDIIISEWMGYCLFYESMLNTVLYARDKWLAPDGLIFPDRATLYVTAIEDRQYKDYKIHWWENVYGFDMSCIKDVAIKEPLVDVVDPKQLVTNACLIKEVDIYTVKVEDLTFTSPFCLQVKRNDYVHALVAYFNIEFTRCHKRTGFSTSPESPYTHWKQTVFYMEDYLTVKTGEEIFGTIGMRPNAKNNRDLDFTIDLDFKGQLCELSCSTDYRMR
TCR-CD3 inh = blocks the human TCR-CD3 interaction. inhibition, % at 9.4 µM. 360,000 tested, 0.37% active. TAMRA-labeled TCR probe fluorescence, biochemical;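 further: recombinant mutant TCR 2C K166C tagged with TAMRA read by polarization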
SIAE primary = blocks human sialic acid acetylesterase; 370,000 tested, 0.69% active; SIAE FP-Rh probe binding, fluorescence polarization; inhibition, % at 9.66 µM;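 active means inhibition above a cutoff: mean of compounds within the control limits plus 3 SD of those, cut at about 17% in these data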
HTRA1 inh conf = HTRA1 (human) inhibition, confirmation; shares compounds with HTRA1 inh; recombinant HTRA1, FP-rhodamine activity-based probe, fluorescence polarization; inhibition, % at 5.96 µM; 1,600 tested, 66% active; AID 540248;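 active means mean inhibition over three repeats above a set limit taken from the earlier primary screen, cut at about 37% in these data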;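 further: inhibitors block probe binding so polarization drops and inhibition rises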
BSA TAMRA ctr = BSA probe counter-screen for TCR-CD3 inhibitors; AID 652035; shares compounds with TCR-CD3 inh; TAMRA-labeled BSA probe fluorescence counterscreen; 1,200 tested, 10% active; inhibition, % at 9.4 µM; in the data active means inhibition above about 23%
TCR-CD3 conf = confirmation of human TCR-CD3 interaction inhibitors; shares compounds with TCR-CD3 inh; TAMRA-labeled TCR probe fluorescence binding assay; inhibition, % at 9.4 µM; 1,200 tested, 48% active; AID 652036
PRMT1 inh conf = confirmation of human PRMT1 inhibitors | shares compounds with PRMT1 inh | 3,300 tested, 42% active | inhibition, % at 2.79 µM | recombinant His-PRMT1, activity-based probe fluorescence polarization;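 active means mean inhibition across replicates above the hit cutoff derived for the earlier primary screen, cut at about 22% in these data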
ABHD4 confirm = ABHD4 (mouse) inhibition, FP confirmation. shares compounds with mABHD4 FP. purified mABHD4, FP-Rh probe fluorescence polarization. inhibition, % at 8.92 µM. 1,800 tested, 55% active. AID 720658;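 active means mean inhibition across replicates above the hit cutoff set in the primary screen, cut at about 30% in these data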
SIAE inh conf = human SIAE inhibition, confirmation; SIAE FP-Rh activity-based probe, fluorescence polarization; AID 1117263; 2,300 tested, 13% active; inhibition, % at 9.66 µM; shares compounds with SIAE primary;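 active means mean inhibition of the replicates above the hit cutoff set in the primary screen, cut at about 17% in these data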;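 further: inhibitors lower polarization as more probe stays unbound to SIAE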
Numbers stand for hits; i = inactive; nt = not tested or not shown. A selection: hits, their analogues and other compounds. The true share with any hit is near 2.6%. Unless noted, no stated cut-off is given here; in the data, active means inhibition above about 19%; inactive means the rest.

SMILES	HTRA1 inh	mABHD4 FP	PRMT1 inh	TCR-CD3 inh	SIAE primary	HTRA1 inh conf	ABHD4 confirm	SIAE inh conf	others
COc1ccc(Br)cc1CNc1ccc(O)cc1	74	65	i	31	32	i	30	i	BSA TAMRA ctr=i;TCR-CD3 conf=i
O=C(NCc1cccnc1)O[C@H]1CC[C@@]23CCCN2C(=O)CCC[C@H]3C1	nt	i	i	nt	i	nt	nt	nt
C=CCc1cccc2cc(C(=O)O)c(=O)oc12	i	i	i	i	i	nt	nt	nt
Oc1cccc(/C=N/NC(=S)Nc2cccnc2)c1O	41.7	31.3	i	i	i	i	i	nt
CC(=O)NC(c1ccc(C(C)C)cc1)c1ccc2cccnc2c1O (stereo not given)	66	i	i	i	23	75	nt	29
O=C(COC(=O)c1c2c(nc3ccccc13)/C(=C\c1ccco1)CC2)NC1CCCC1	58	63	28	i	23	i	32	i	PRMT1 inh conf=i
CC(C)CSc1n[nH]c(=S)s1	i	i	i	i	i	nt	nt	nt
Oc1cccc(C=Nc2cccc3ccccc23)c1O	71	53	38	i	20	53	nt	i
Fc1ccc(CSc2ncnc3scc(-c4ccccc4)c23)cc1	i	i	i	i	i	nt	nt	nt
O=C(Nc1cccc2[nH]ncc12)NS(=O)(=O)c1ccccc1	44	98	i	58	48	i	i	i	BSA TAMRA ctr=35;TCR-CD3 conf=27
CC(=O)NC(c1ccc(Cl)cc1)c1ccc2cccnc2c1O (stereo not given)	46	i	i	i	17	79	nt	i
Oc1ccc(/C=N/N=C(c2ccccc2)c2ccccc2)c(O)c1O	66	42	i	35	20	67	34	i	BSA TAMRA ctr=i;TCR-CD3 conf=28
CN1C(=O)NC(c2ccccc2[N+](=O)[O-])C2=C1CCCC2=O (stereo not given)	77	89	36	85	54	44	56	80	BSA TAMRA ctr=62;TCR-CD3 conf=44
O=C(CCl)N1c2ccccc2Oc2ccc3ccccc3c21	80	62	60	22	22	i	i	i	PRMT1 inh conf=40
Oc1ccc(/C=N/N(c2ccccc2)c2ccccc2)c(O)c1O	68	39	i	i	20	79	30	i
O=C(c1cc(-c2ccc(Cl)cc2)nc2ccccc12)N1CCN(c2ncccn2)CC1	nt	i	i	nt	i	nt	nt	nt
Oc1ccc(NCc2cccc(OCc3ccccc3)c2)cc1	51	50	i	26	44	i	i	i	BSA TAMRA ctr=i;TCR-CD3 conf=i
CCNc1ccc(Br)cc(C(=O)/C=C/c2ccc(Cl)cc2Cl)c1=O	64	35	27	i	17	59	31	i
O=C(NCc1n[nH]c(=S)n1-c1cccc(C(F)(F)F)c1)c1ccc(S(=O)(=O)N2CCCC2)cc1	i	i	i	i	i	nt	nt	nt
C=CCNC(=O)/C(=C/c1ccco1)NC(=O)c1ccc(Br)o1	i	i	i	i	i	nt	nt	nt
C[C@H]1[C@@H](OC(=O)Nc2ccccc2Cl)CC[C@@]23CCCN2C(=O)CCC[C@@H]13	nt	i	i	nt	i	nt	nt	nt
S=C(NNC(=S)Nc1ccc(Cl)cc1)NNc1ccccc1	i	i	i	i	i	nt	nt	nt
Oc1ccc(NCc2ccc(OCc3ccccc3)cc2)cc1	47	53	34	30	29	i	i	i	PRMT1 inh conf=i
COc1ccc(C)cc1Nc1ccc(C(=O)O)cc1[N+](=O)[O-]	i	i	i	i	i	nt	nt	nt
O=C(/C(=N/N=C/c1ccc(O)c(O)c1O)c1ccccc1)c1ccccc1	79	53	27	i	33	74	47	i
